The source made the active and inactive calls. The calls are words filed in the database; no cut-off is given here.
Experiments:
[1] = Cytotoxicity against human HepG2 cells assessed as cell viability at 1 to 300 ug/ml after 24 hrs by MTT assay relative to control; format: cell-based; settings: read-out: Activity
Summary of the method: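 HepG2 cells exposed to the melanin were read by MTT absorbance. Viability (% of control) is calculated as treated-well absorbance ×100 / control-well absorbance.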

Mus musculus [2] = experiment: Protective effect against adenine-induced chronic renal failure in ig dosed Kunming mouse assessed as decrease in serum creatinine levels administered as qd for 4 successive weeks by picric acid colorimetric method; format: functional, organism-based
Summary of the method: (§1)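 Adenine-fed CRF model in male Kunming mice (20 ± 5 g) housed at 18–20 °C on a 12 h light/dark cycle. Oral dosing at 100 or 200 mg kg–1, with or without Haikunshenxi capsule; ten mice per group. Serum creatinine, BUN, total protein and albumin measured, each group compared with the model group.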

Mus musculus [3] = experiment: Protective effect against adenine-induced chronic renal failure in ig dosed Kunming mouse assessed as decrease in serum creatinine levels administered as qd for 4 successive weeks with haikunshenxi capsule by picric acid colorimetric method; format: functional, organism-based; summary of the method: as §1
Mus musculus [4] = experiment: Protective effect against adenine-induced chronic renal failure in ig dosed Kunming mouse assessed as increase in total protein levels in serum administered as qd for 4 successive weeks with haikunshenxi capsule by coomassie brilliant blue method; format: functional, organism-based; summary of the method: as §1
Mus musculus [5] = experiment: Protective effect against adenine-induced chronic renal failure in Kunming mouse assessed as weight growth rate at 200 mg/kg, ig qd administered for 4 successive weeks measured 24 hrs post last dose (reference value: 32.42 +/- 1.43%); format: functional
Summary of the method: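 Male Kunming mice (20 ± 5 g) kept on a 12 h light/dark cycle at 18–20 °C on a standard diet. CRF induced by chronic dietary adenine. Test material given orally at 100 or 200 mg kg–1, alone or with Haikunshenxi capsule, alongside normal, model and capsule-only groups; ten mice per group. Weight growth rate recorded in %, kidney index in mg g–1.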

Mus musculus [6] = experiment: Protective effect against adenine-induced chronic renal failure in Kunming mouse assessed as nephridial SOD levels at 100 mg/kg, ig qd administered for 4 successive weeks by hydroxylamine method (reference value: 30.45 +/- 1.12 U/mg); format: functional
Mus musculus [7] = experiment: Protective effect against adenine-induced chronic renal failure in Kunming mouse assessed as nephridial SOD levels at 200 mg/kg, ig qd administered for 4 successive weeks with haikunshenxi capsule by hydroxylamine method (reference value: 30.45 +/- 1.12 U/mg); format: functional
Mus musculus [8] = experiment: Protective effect against adenine-induced chronic renal failure in Kunming mouse assessed as nephridial CAT levels at 100 mg/kg, ig qd administered for 4 successive weeks with haikunshenxi capsule by visible spectrometry method (reference value: 44.13 +/- 1.25 U/mg); format: functional
Mus musculus [9] = experiment: Protective effect against adenine-induced chronic renal failure in Kunming mouse assessed as nephridial GSH levels at 200 mg/kg, ig qd administered for 4 successive weeks by colorimetric method (reference value: 3.05 +/- 0.11 mg/g); format: functional
Mus musculus [10] = experiment: Protective effect against adenine-induced chronic renal failure in Kunming mouse assessed as nephridial MDA levels at 100 mg/kg, ig qd administered for 4 successive weeks by thiobarbituric acid method (reference value: 5.05 +/- 0.15 nmol/ml); format: functional
Mus musculus [11] = experiment: Protective effect against adenine-induced chronic renal failure in Kunming mouse assessed as nephridial MDA levels at 200 mg/kg, ig qd administered for 4 successive weeks with haikunshenxi capsule by thiobarbituric acid method (reference value: 5.05 +/- 0.15 nmol/ml); format: functional
Mus musculus [12] = experiment: Protective effect against adenine-induced chronic renal failure in ig dosed Kunming mouse assessed as increase in nephridial CAT levels administered as qd for 4 successive weeks by visible spectrometry method; format: functional, organism-based
Summary of the method: (§2)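 Male Kunming mice (20 ± 5 g) given dietary adenine to induce CRF, then dosed orally at 100 or 200 mg kg–1, with or without Haikunshenxi capsule; n = 10 per group. Kidney homogenate assayed for SOD and CAT (U mg–1 protein), GSH-Px (U L–1), GSH (mg g–1 protein) and MDA (nmol mL–1).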

Mus musculus [13] = experiment: Protective effect against adenine-induced chronic renal failure in ig dosed Kunming mouse assessed as increase in nephridial GSH-PX levels administered as qd for 4 successive weeks by colorimetric method; format: functional, organism-based; summary of the method: as §2
Mus musculus [14] = experiment: Protective effect against adenine-induced chronic renal failure in ig dosed Kunming mouse assessed as decrease in nephridial MDA levels administered as qd for 4 successive weeks by thiobarbituric acid method; format: functional, organism-based; summary of the method: as §2
Mus musculus [15] = experiment: Protective effect against adenine-induced chronic renal failure in ig dosed Kunming mouse assessed as increase in nephridial CAT levels administered as qd for 4 successive weeks with haikunshenxi capsule by visible spectrometry method; format: functional, organism-based; summary of the method: as §2
Mus musculus [16] = experiment: Protective effect against adenine-induced chronic renal failure in ig dosed Kunming mouse assessed as increase in nephridial GSH-PX levels administered as qd for 4 successive weeks with haikunshenxi capsule by colorimetric method; format: functional, organism-based; summary of the method: as §2
Mus musculus [17] = experiment: Protective effect against adenine-induced chronic renal failure in Kunming mouse assessed as nephridial IL-1beta levels at 200 mg/kg, ig qd administered for 4 successive weeks (reference value: 18.34 +/- 0.25 pg/ml); format: functional
Mus musculus [18] = experiment: Protective effect against adenine-induced chronic renal failure in Kunming mouse assessed as nephridial IL-1beta levels at 100 mg/kg, ig qd administered for 4 successive weeks with haikunshenxi capsule (reference value: 18.34 +/- 0.25 pg/ml); format: functional
Mus musculus [19] = experiment: Protective effect against adenine-induced chronic renal failure in Kunming mouse assessed as nephridial iNOS levels at 200 mg/kg, ig qd administered for 4 successive weeks (reference value: 1.98 +/- 0.12 U/mg); format: functional
Mus musculus [20] = experiment: Protective effect against adenine-induced chronic renal failure in Kunming mouse assessed as nephridial iNOS levels at 100 mg/kg, ig qd administered for 4 successive weeks with haikunshenxi capsule (reference value: 1.98 +/- 0.12 U/mg); format: functional
Mus musculus [21] = experiment: Protective effect against adenine-induced chronic renal failure in ig dosed Kunming mouse assessed as decrease in nephridial IL-1beta levels administered as qd for 4 successive weeks; format: functional, organism-based
Summary of the method: (§3)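 CRF model made by chronic dietary adenine in male Kunming mice (20 ± 5 g); oral dosing at 100 or 200 mg kg–1, alone or with Haikunshenxi capsule; ten mice per group. Kidney tissue TNF-α, IL-1β and IL-6 measured as pg per mg protein, and iNOS activity as U mg–1 protein.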

Mus musculus [22] = experiment: Protective effect against adenine-induced chronic renal failure in ig dosed Kunming mouse assessed as decrease in nephridial TNF-alpha levels administered as qd for 4 successive weeks with haikunshenxi capsule; format: functional, organism-based; summary of the method: as §3
Mus musculus [23] = experiment: Protective effect against adenine-induced chronic renal failure in Kunming mouse assessed as appearance of complete glomeruli in kidney at 100 mg/kg, ig qd administered for 4 successive weeks by haematoxylin and eosin dye-based optical microscopic method; format: functional, organism-based
Summary of the method: (§4)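 Kidneys were taken from male Kunming mice given an adenine diet plus oral melanin (100 or 200 mg kg–1), with or without Haikunshenxi capsule, ten per group. Histological sections were examined at 400× for glomeruli, tubules, adenine crystals, tubular atrophy and interstitial fibrosis.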

Mus musculus [24] = experiment: Protective effect against adenine-induced chronic renal failure in Kunming mouse assessed as appearance of complete kidney tubules at 100 mg/kg, ig qd administered for 4 successive weeks by haematoxylin and eosin dye-based optical microscopic method; format: functional, organism-based; summary of the method: as §4

Cc1c(=O)c(=O)c2c3c[nH]c4c(C)c(=O)c(=O)c(c5c[nH]c1c52)c43
viability at 24 h [1]: 100%
Activity (Mus musculus [2]): Dose-dependent effect
Activity (Mus musculus [3]): Dose-dependent effect
Activity (Mus musculus [4]): Dose-dependent effect
Activity (Mus musculus [5]): 52.68%
Activity (Mus musculus [6]): 32.32 U/mg
Activity (Mus musculus [7]): 48.58 U/mg
Activity (Mus musculus [8]): 74.25 U/mg
Activity (Mus musculus [9]): 4.84 mg/g
Activity (Mus musculus [10]): 3.95 nmol/mL
Activity (Mus musculus [11]): 2.88 nmol/mL
Activity (Mus musculus [12]): Dose-dependent effect
Activity (Mus musculus [13]): Dose-dependent effect
Activity (Mus musculus [14]): Dose-dependent effect
Activity (Mus musculus [15]): Dose-dependent effect
Activity (Mus musculus [16]): Dose-dependent effect
Activity (Mus musculus [17]): 16.03 pg/mL
Activity (Mus musculus [18]): 14.51 pg/mL
Activity (Mus musculus [19]): 1.64 U/mg
Activity (Mus musculus [20]): 0.79 U/mg
Activity (Mus musculus [21]): Dose-dependent effect
Activity (Mus musculus [22]): Dose-dependent effect
Activity (Mus musculus [23]): Active
Activity (Mus musculus [24]): Active
